ChEMBL document CHEMBL4118054, “Tamarixetin 3-O-β-d-Glucopyranoside from Azadirachta indica Leaves: Gastroprotective Role through Inhibition of Matrix Metalloproteinase-9 Activity in Mice” (J Nat Prod, 2017)
The source made the active and inactive calls. The calls are words filed in the database; no cut-off is given here.

Legend:
Mus musculus [1] = assay: Toxicity in indomethacin-induced gastric ulceration Balb/c mouse model assessed as alteration in gastric tissue at 15 to 25 mg/kg, po administered 30 mins prior to indomethacin challenge measured after 4 hrs; assay type: organism-based; conditions: in vivo
Mus musculus [2] = assay: Antiulcerogenic activity in indomethacin-induced gastric ulceration Balb/c mouse model assessed as gastric damage index at 15 mg/kg, po administered 30 mins prior to indomethacin challenge measured after 4 hrs by H and E staining based microscopic method (reference value: 40 +/- 7); assay type: functional
Method in brief: (§1)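 Same indomethacin model (80 mg/kg b.w. oral, test agent 15 or 25 mg/kg b.w. oral 30 min prior, sacrifice at 4 h). Stomach pieces fixed in 4% paraformaldehyde, paraffin-embedded, ~5 μm sections H&E stained. Damage index scored blind as percentage of the gastric corpus circumference showing hemorrhage or epithelial disruption; submucosal infiltrating cells and epithelial continuity inspected microscopically.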

[3] = biological target: T1, Matrix metalloproteinase-9 (Homo sapiens, UniProt P14780); assay: Residual activity of recombinant human full length MMP9 at 125 uM preincubated for 1 hr followed by gelatin addition measured after 18 hrs by SDS-PAGE analysis relative to control
T1 sequence (P14780 whole entry): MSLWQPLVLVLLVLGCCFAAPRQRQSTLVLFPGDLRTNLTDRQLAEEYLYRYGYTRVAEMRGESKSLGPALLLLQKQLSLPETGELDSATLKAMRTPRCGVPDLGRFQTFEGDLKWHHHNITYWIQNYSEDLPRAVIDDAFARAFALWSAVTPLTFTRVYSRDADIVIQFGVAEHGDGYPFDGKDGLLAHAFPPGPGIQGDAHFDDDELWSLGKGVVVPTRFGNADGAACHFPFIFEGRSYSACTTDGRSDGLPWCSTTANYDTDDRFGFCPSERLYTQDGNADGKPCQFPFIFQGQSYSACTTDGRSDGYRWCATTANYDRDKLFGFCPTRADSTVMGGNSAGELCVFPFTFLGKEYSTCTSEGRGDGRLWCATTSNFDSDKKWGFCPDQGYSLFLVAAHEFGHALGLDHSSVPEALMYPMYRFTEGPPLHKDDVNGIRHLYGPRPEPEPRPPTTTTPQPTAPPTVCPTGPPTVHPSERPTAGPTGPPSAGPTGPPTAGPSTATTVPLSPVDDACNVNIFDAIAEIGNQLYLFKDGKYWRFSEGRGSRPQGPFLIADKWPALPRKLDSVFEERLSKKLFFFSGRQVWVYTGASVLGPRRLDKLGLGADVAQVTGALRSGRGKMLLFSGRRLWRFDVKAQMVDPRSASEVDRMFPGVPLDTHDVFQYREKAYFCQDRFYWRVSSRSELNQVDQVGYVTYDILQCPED

[4] = biological target: T1, Matrix metalloproteinase-9; assay: Residual activity of recombinant human full length MMP9 at 250 uM preincubated for 1 hr followed by gelatin addition measured after 18 hrs by SDS-PAGE analysis relative to control
[5] = biological target: T1, Matrix metalloproteinase-9; assay: Residual activity of recombinant human full length MMP9 at 60 uM preincubated for 1 hr followed by gelatin addition measured after 18 hrs by SDS-PAGE analysis relative to control
[6] = biological target: T1, Matrix metalloproteinase-9; assay: Inhibition of recombinant human full length MMP9 preincubated for 1 hr followed by gelatin addition measured after 18 hrs by SDS-PAGE analysis
Method in brief: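 Full-length recombinant human MMP-9 (~5 μg) incubated 1 h at room temperature with 0−500 μM test agent, then run on nonreducing 8% SDS-PAGE with 1 mg/mL gelatin. Gels washed in 2.5% Triton X-100, incubated 18 h at 37 °C in 40 mM Tris-HCl pH 7.4, 200 mM NaCl, 10 mM CaCl2, Coomassie stained; lysis bands quantified by densitometry against untreated enzyme. IC50 taken from activity change versus concentration, saturation set as 100%.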

Mus musculus [7] = assay: (§2) Antiulcerogenic activity in indomethacin-induced gastric ulceration Balb/c mouse model assessed as decrease in visible gastric hemorrhagic lesions in fundic stomach by measuring ulcer index at 15 mg/kg, po administered 30 mins prior to indomethacin challenge measured after 4 hrs (reference value: 35 +/- 7.5); assay type: functional
[8] = biological target: T1, Matrix metalloproteinase-9; assay: Binding affinity to human full length MMP9 assessed as decrease in cotton effects of compound up to 500 uM by CD spectral analysis
Mus musculus [9] = assay: as §2, with “25” for “15”; assay type: functional
Mus musculus [10] = assay: Antiulcerogenic activity in indomethacin-induced gastric ulceration Balb/c mouse model assessed as restoration of intact epithelial layer in stomach at 15 to 25 mg/kg, po administered 30 mins prior to indomethacin challenge measured after 4 hrs by H and E staining based microscopic method; assay type: functional, organism-based; method in brief: as §1
[11] = biological target: T1, Matrix metalloproteinase-9; assay: Binding affinity to human full length MMP9 by CD spectral analysis
Method in brief: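 Near-UV/visible CD spectra (240−700 nm), 1.0 mm quartz cell, under nitrogen at room temperature in aqueous buffer. Ligand held at 100 μM (from 10 mM methanol stock) while MMP-9 varied 0−333 nM. Kd at half-saturation derived from a double-reciprocal plot of Δθ against MMP-9 concentration.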

Mus musculus [12] = assay: In vivo inhibition of MMP9 in indomethacin-induced gastric ulceration Balb/c mouse model assessed as reduction in indomethacin-induced ProMMP9 activity in gastric tissue administered orally 30 mins prior to indomethacin challenge measured after 4 hrs by gelatin zymographic method; assay type: functional, organism-based
Method in brief: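 Gastric tissue from the indomethacin model (test agent orally 15 or 25 mg/kg b.w., 30 min before indomethacin, 4 h) minced at 4 °C in PBS with protease inhibitors, spun 12000g 15 min. PBS extract (70 μg protein/lane, Lowry) run on 8% SDS-PAGE with 1 mg/mL gelatin, nonreducing. Gels washed in 2.5% Triton X-100, incubated 18 h at 37 °C in 40 mM Tris-HCl pH 7.4, 0.2 M NaCl, 10 mM CaCl2, Coomassie stained, densitometry.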

Mus musculus [13] = assay: Antiulcerogenic activity in indomethacin-induced gastric ulceration Balb/c mouse model assessed as decrease in visible gastric hemorrhagic lesions in fundic stomach administered orally 30 mins prior to indomethacin challenge measured after 4 hrs; assay type: functional, organism-based
Mus musculus [14] = assay: Antiulcerogenic activity in indomethacin-induced gastric ulceration Balb/c mouse model assessed as gastric damage index at 25 mg/kg, po administered 30 mins prior to indomethacin challenge measured after 4 hrs by H and E staining based microscopic method (reference value: 40 +/- 7); assay type: functional; method in brief: as §1
Mus musculus [15] = assay: Antiulcerogenic activity in indomethacin-induced gastric ulceration Balb/c mouse model assessed as infilteration of inflammatory cells at submucosal layer at 15 to 25 mg/kg, po administered 30 mins prior to indomethacin challenge measured after 4 hrs by H and E staining based microscopic method; assay type: functional, organism-based; method in brief: as §1

SMILES: COc1ccc(-c2oc3cc(O)cc(O)c3c(=O)c2O[C@@H]2O[C@H](CO)[C@@H](O)[C@H](O)[C@H]2O)cc1O
- Activity (Mus musculus [1]): Non-Toxic
- Activity_index (Mus musculus [2]): 10
- residual activity [3]: 45%
- residual activity [4]: 40%
- residual activity [5]: 60%
- IC50 [6]: 50 µM
- inhibition [6]: Dose-dependent effect
- UI (Mus musculus [7]): 8
- Activity [8]: Active
- UI (Mus musculus [9]): 5
- Activity (Mus musculus [10]): Active
- Kd [11]: 0.1 µM
- inhibition (Mus musculus [12]): Dose-dependent effect
- Activity (Mus musculus [13]): Dose-dependent effect
- Activity_index (Mus musculus [14]): 5
- Activity (Mus musculus [15]): Active
